Screening data (PubChem)
PostGolgi yeast = growth inhibition of a yeast mutant, post-Golgi transport screen; 0.9% of 98,000 active; inhibition, % at 10 µM; post-Golgi transport phenotypic cell assay;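 note: yeast cells grown in 1536-well plates; yeast grown about 18 h at 30C before absorbance read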
Candida biofilm = kills Candida albicans biofilms | AID 834 | C. albicans biofilm + clotrimazole, Alamar Blue | inhibition, % at 6 µM | 0.14% of 85,000 active;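 active = inhibition above 20%; inactive = inhibition below 20%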;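 note: preformed 24 hr biofilms exposed to compound for 48 hr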
PostGolgi ctrl = growth of the yeast control strain, post-Golgi counter-screen; inhibition, % at 10 µM; 5% of 98,000 active; efflux-deficient yeast background strain, growth absorbance A615, 16 h
Ecoli tolC = blocks growth of E. coli BW25113 tolC mutant; OD615; growth inhibition, % at 10 µM (by protocol); 2.2% of 65,000 active; AID 573;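 active = growth inhibition at or above a cutoff equal to the mean over every tested compound plus 3 SD, cut at about 60% in these data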;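 note: growth measured after 20 h incubation at 37 °C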
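Signal: optical density read at 615 nm; Assay system: E. coli ΔtolC::kan strain BW25113; Times: 20 h incubation with compound, 37 °C; Dosing: 10 µM final, single dose.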
FAK inh = blocks human focal adhesion kinase activity; Q05397; biochemical FAK kinase activity assay; inhibition, %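 (tested at 7 µM)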; 0.84% of 97,000 active; in the data active = inhibition above about 19%
PTK2B oligo ant = antagonists of human Pyk2 oligomerization. Q14289. Q293 cells, Pyk2 FERM NanoBiT luminescence; hits give low values. z-score (the deposit names both 25 µM and 10 µM). 0.83% of 99,000 active. AID 1347419;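 active = Z-score of -3 or lower, scaled per plate to the spread of control and sample wells; inactive = z-score above -3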;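 note: negative z-score means lost luminescence so less FERM oligomerization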
Target sequence (Q14289 whole entry, looked up): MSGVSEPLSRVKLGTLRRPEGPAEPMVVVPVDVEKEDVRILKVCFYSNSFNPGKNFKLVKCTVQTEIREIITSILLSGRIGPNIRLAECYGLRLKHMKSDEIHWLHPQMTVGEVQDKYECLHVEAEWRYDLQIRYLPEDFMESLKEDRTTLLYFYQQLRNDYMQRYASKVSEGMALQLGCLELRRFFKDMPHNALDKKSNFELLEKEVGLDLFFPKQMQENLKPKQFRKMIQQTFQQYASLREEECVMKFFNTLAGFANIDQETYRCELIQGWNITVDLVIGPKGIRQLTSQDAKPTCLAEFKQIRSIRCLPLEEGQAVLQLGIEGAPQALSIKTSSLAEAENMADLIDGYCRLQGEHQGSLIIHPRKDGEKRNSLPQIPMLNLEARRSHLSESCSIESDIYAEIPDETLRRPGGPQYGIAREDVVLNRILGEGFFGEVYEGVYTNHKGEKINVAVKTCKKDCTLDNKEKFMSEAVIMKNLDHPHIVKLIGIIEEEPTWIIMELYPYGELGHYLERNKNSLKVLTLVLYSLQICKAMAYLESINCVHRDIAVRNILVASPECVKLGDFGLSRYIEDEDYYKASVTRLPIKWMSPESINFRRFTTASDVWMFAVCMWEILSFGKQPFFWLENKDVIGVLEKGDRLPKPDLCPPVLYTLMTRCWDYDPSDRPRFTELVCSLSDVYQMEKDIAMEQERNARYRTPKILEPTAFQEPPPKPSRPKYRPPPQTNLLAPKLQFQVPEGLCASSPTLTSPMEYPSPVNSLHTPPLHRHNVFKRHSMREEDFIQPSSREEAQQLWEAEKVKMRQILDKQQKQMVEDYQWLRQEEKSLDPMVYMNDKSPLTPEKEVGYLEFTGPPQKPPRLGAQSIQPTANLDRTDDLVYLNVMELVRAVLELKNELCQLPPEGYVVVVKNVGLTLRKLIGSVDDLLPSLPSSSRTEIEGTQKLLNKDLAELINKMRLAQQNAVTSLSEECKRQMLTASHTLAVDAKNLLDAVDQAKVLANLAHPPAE
A number is an active result; . = inactive; / = no result shown. This is a sample that favours compounds with a hit; in the whole collection about 6.9% have one here. Cut-off read from the data, not from the text of the source, unless noted: active = inhibition above about 30%; inactive = the rest.

SMILES	PostGolgi yeast	Candida biofilm	PostGolgi ctrl	Ecoli tolC	FAK inh	PTK2B oligo ant
Cc1cc(C)n(C(=O)c2ccc(C)c(S(=O)(=O)N3CCCC3)c2)n1	.	.	32	.	.	.
COc1ccc(C(=O)Nc2nc3nc(-c4ccccc4)cc(=O)n3[nH]2)cc1	.	/	.	.	.	.
COc1ccc(CNC(=O)C2CCCN(S(=O)(=O)c3cc(C)ccc3OC)C2)cc1 (centres undefined)	.	.	40	.	.	.
CC1CCCCN1C(=O)CSCC(=O)Nc1nc(-c2cccs2)cs1 (centres undefined)	.	.	73	.	/	/
Cn1nc(C(=O)N2CCOCC2)c2ccccc2c1=O	/	/	/	.	.	.
Cc1n[nH]c(C)c1S(=O)(=O)N(CC(=O)Nc1ccc2c(c1)OCCO2)c1ccc(C(C)C)cc1	.	.	.	66	.	/
N#Cc1nc(-c2ccccc2F)oc1NCc1cccc2c1OCO2	.	.	34	.	.	.
Cc1cc(C)nc(N/N=C/C(Cl)=C/c2ccccc2)n1	31	/	.	/	.	.
CC(C)C12CN3CC(C(C)C)(CN(C1)C31C(=O)Nc3ccccc31)C2=O (centres undefined)	.	.	.	.	.	.
CC(=O)Nc1nc(S(=O)(=O)c2ccc(C)cc2)c(Cl)s1	.	.	.	/	.	.
Cc1ccc(-c2cn(S(=O)(=O)c3cccc4nsnc34)nc2N)cc1	48	.	.	.	.	.
Cc1cc(NC(=O)CCC(=O)N(CC(=O)NCC2CCCO2)Cc2ccc(F)cc2)no1 (centres undefined)	/	.	/	/	.	.
O=C(NCCC1=CCCCC1)c1ccc(Cl)c(S(=O)(=O)Nc2ccccc2)c1	.	/	.	/	.	.
Cc1sc2nc(C(C)C)nc(SCC(=O)NCc3ccco3)c2c1C	.	.	40	.	.	.
CCSc1oc(-c2ccco2)nc1S(=O)(=O)c1ccccc1	.	.	.	.	.	.
N#Cc1nc(Cc2cccc3ccccc23)oc1NCCCn1ccnc1	.	.	.	61	.	.
CC(=O)Nc1ccc(S(=O)(=O)N2CCOCC2)cc1	/	.	/	/	.	.
CCN(CC)CCCCOc1ccccc1OC	.	.	.	.	.	.
O=C(CCc1ccccc1)Nc1nc2n(n1)C(c1ccc(Cl)cc1)CC(=O)N2 (centres undefined)	.	.	46	/	.	.
COc1cc(C)c(S(=O)(=O)NCc2ccc3c(c2)OCO3)cc1C	.	27	.	.	.	/
COc1ccc(-n2ncc(S(=O)(=O)c3ccccc3)c2-c2ccc(Cl)cc2)cc1	.	/	.	/	.	-3.3
O=C(NC12CC3CC(CC(C3)C1)C2)c1ccc(=O)oc1	.	.	.	.	.	.
CCc1c(C)c(C#N)c2nc3ccccc3n2c1NCc1ccco1	.	.	.	/	.	.
COc1ccc(/C=C2\SC(=S)N(NC(=O)c3csc4c3CCCC4)C2=O)cc1	37	.	.	/	.	.
COc1cccc(NC(=O)c2ccc(CN3CCN(c4ccccc4)CC3)cc2)c1	37	.	.	.	.	.
SMILES	PostGolgi yeast	Candida biofilm	PostGolgi ctrl	Ecoli tolC	FAK inh	PTK2B oligo ant
Cc1ccc(-c2cc(C(=O)N3CCCc4ccccc43)c3ccccc3n2)cc1	.	/	.	/	.	.
Cc1cc2nc3c(nc2cc1C)C1(C(=O)O)CCC3(C)C1(C)C (centres undefined)	.	.	32	.	.	.
CC1CC(N(C(=O)c2ccco2)c2ccccc2)c2ccccc2N1 (centres undefined)	.	.	.	68	.	.
O=C1CC(N2CCC(c3nc4ccccc4o3)CC2)C(=O)N1c1cc(Cl)cc(Cl)c1 (centres undefined)	.	.	.	/	.	.
O=C(NCC(c1cccnc1)N1CCN(c2ccccc2F)CC1)OCc1ccccc1 (centres undefined)	.	.	.	.	.	-3.1
CCOC(=O)N1CCN(c2ncnc3c2[nH]c2ccc(F)cc23)CC1	.	/	.	/	.	-3.03
Cn1cnnc1SCC(=O)OCN1C(=O)c2ccccc2C1=O	.	.	.	.	.	.
COc1cc2[nH]c3c(N4CCN(c5ccccn5)CC4)ncnc3c2cc1OC	.	.	.	.	.	.
O/N=C/c1ccccc1OCc1ccc(Cl)cc1	.	/	77	/	.	.
O=C(CCCOc1ccccc1)N1CCN(c2ccc(F)cc2)CC1	.	.	.	/	.	.
COc1cccc(OC)c1C(=O)OCC(=O)Nc1ccc(OC(F)(F)F)cc1	.	/	.	/	.	.
CCN(Cc1ccccc1)C(=O)CCc1nc(-c2ccc(C)cc2)no1	.	.	42	88	.	.
